Test results reported in ChEMBL document CHEMBL4406834, “Phenylthiazoles with nitrogenous side chain: An approach to overcome molecular obesity” (Eur J Med Chem, 2019).
Values after ≈ are worked out from the molar mass of the structure shown. Active and inactive are the calls of the source. No cut-off for these calls is given here.

What was measured:
Acinetobacter baumannii = experiment: Antibacterial activity against Acinetobacter baumannii ATCC 19606; assay type: functional; conditions: ATCC 19606 = CIP 70.34 = JCM 6841
Staphylococcus aureus [1] = experiment: Bactericidal activity against methicillin-resistant Staphylococcus aureus USA400 assessed as reduction in bacterial burden at 5 times MIC after 4 hrs by time kill assay; assay type: functional, organism-based
Streptococcus pneumoniae [2] = experiment: Bactericidal activity against methicillin-resistant Streptococcus pneumoniae ATCC 700677 incubated for 18 to 20 hrs followed by replating on tryptic soy agar plate and further incubated for 18 to 24 hrs by CLSI-based broth microdilution assay; assay type: functional
In short: (§1)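 MBC: after the broth microdilution MIC (CAMHB, ~5 × 10^5 CFU/mL, 37 °C, 18-20 h), 4 µL from wells without growth plated onto tryptic soy agar. Plates incubated 37 °C for 18-20 h. MBC is the lowest concentration giving 99.9% reduction in growth.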

Streptococcus pneumoniae [3] = experiment: Bactericidal activity against cephalosporin-resistant Streptococcus pneumoniae ATCC 51916 incubated for 18 to 20 hrs followed by replating on tryptic soy agar plate and further incubated for 18 to 24 hrs by CLSI-based broth microdilution assay; assay type: functional; in short: as §1
Enterococcus faecium [4] = experiment: Bactericidal activity against vancomycin-resistant Enterococcus faecium ATCC 700221 incubated for 18 to 20 hrs followed by replating on tryptic soy agar plate and further incubated for 18 to 24 hrs by CLSI-based broth microdilution assay; assay type: functional; in short: as §1
Enterococcus faecalis [5] = experiment: Bactericidal activity against vancomycin-resistant Enterococcus faecalis ATCC 51299 incubated for 18 to 20 hrs followed by replating on tryptic soy agar plate and further incubated for 18 to 24 hrs by CLSI-based broth microdilution assay; assay type: functional; in short: as §1
[6] = test system: Staphylococcus epidermidis; experiment: Bactericidal activity against methicillin-resistant Staphylococcus epidermidis NRS101 incubated for 18 to 20 hrs followed by replating on tryptic soy agar plate and further incubated for 18 to 24 hrs by CLSI-based broth microdilution assay; assay type: functional
Streptococcus pneumoniae [7] = experiment: Antibacterial activity against methicillin-resistant Streptococcus pneumoniae ATCC 700677 after 18 to 20 hrs by CLSI-based broth microdilution assay; assay type: functional
In short: (§2)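 Broth microdilution per CLSI. Strains grown aerobically overnight on tryptone soy agar at 37 °C, adjusted to 0.5 McFarland, then diluted in cation-adjusted Mueller-Hinton broth to about 5 × 10^5 CFU/mL. Compounds (10 mg/mL DMSO stocks) serially diluted. Incubated aerobically at 37 °C for 18-20 h. MIC is the lowest concentration with no visible growth.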

Listeria monocytogenes = experiment: Antibacterial activity against Listeria monocytogenes ATCC 19111 after 18 to 20 hrs by CLSI-based broth microdilution assay; assay type: functional
Streptococcus pneumoniae [8] = experiment: Antibacterial activity against cephalosporin-resistant Streptococcus pneumoniae ATCC 51916 after 18 to 20 hrs by CLSI-based broth microdilution assay; assay type: functional; in short: as §2
Enterococcus faecium [9] = experiment: Antibacterial activity against vancomycin-resistant Enterococcus faecium ATCC 700221 after 18 to 20 hrs by CLSI-based broth microdilution assay; assay type: functional; in short: as §2
Enterococcus faecalis [10] = experiment: Antibacterial activity against vancomycin-resistant Enterococcus faecalis ATCC 51299 after 18 to 20 hrs by CLSI-based broth microdilution assay; assay type: functional; in short: as §2
[11] = test system: Staphylococcus epidermidis; experiment: Antibacterial activity against methicillin-resistant Staphylococcus epidermidis NRS101 after 18 to 20 hrs by CLSI-based broth microdilution assay; assay type: functional; in short: as §2
Staphylococcus aureus [12] = experiment: Bactericidal activity against vancomycin-resistant Staphylococcus aureus 12 incubated for 18 to 20 hrs followed by replating on tryptic soy agar plate and further incubated for 18 to 24 hrs by CLSI-based broth microdilution assay; assay type: functional; in short: as §1
Staphylococcus aureus [13] = experiment: Bactericidal activity against methicilline-resistant Staphylococcus aureus NRS386 USA700 incubated for 18 to 20 hrs followed by replating on tryptic soy agar plate and further incubated for 18 to 24 hrs by CLSI-based broth microdilution assay; assay type: functional; in short: as §1
Staphylococcus aureus [14] = experiment: Bactericidal activity against methicilline-resistant Staphylococcus aureus NRS385 USA500 incubated for 18 to 20 hrs followed by replating on tryptic soy agar plate and further incubated for 18 to 24 hrs by CLSI-based broth microdilution assay; assay type: functional; in short: as §1
Staphylococcus aureus [15] = experiment: Bactericidal activity against methicilline-resistant Staphylococcus aureus NRS-119 incubated for 18 to 20 hrs followed by replating on tryptic soy agar plate and further incubated for 18 to 24 hrs by CLSI-based broth microdilution assay; assay type: functional; in short: as §1
Staphylococcus aureus [16] = experiment: Bactericidal activity against methicilline-sensitive Staphylococcus aureus NRS-107 incubated for 18 to 20 hrs followed by replating on tryptic soy agar plate and further incubated for 18 to 24 hrs by CLSI-based broth microdilution assay; assay type: functional; in short: as §1
Staphylococcus aureus [17] = experiment: Bactericidal activity against methicilline-sensitive Staphylococcus aureus ATCC 6538 incubated for 18 to 20 hrs followed by replating on tryptic soy agar plate and further incubated for 18 to 24 hrs by CLSI-based broth microdilution assay; assay type: functional; in short: as §1
Staphylococcus aureus [18] = experiment: Bactericidal activity against Staphylococcus aureus ATCC BAA42 incubated for 18 to 20 hrs followed by replating on tryptic soy agar plate and further incubated for 18 to 24 hrs by CLSI-based broth microdilution assay; assay type: functional; in short: as §1
Staphylococcus aureus [19] = experiment: Antibacterial activity against vancomycin-resistant Staphylococcus aureus 12 after 18 to 20 hrs by CLSI-based broth microdilution assay; assay type: functional; in short: as §2
Staphylococcus aureus [20] = experiment: Antibacterial activity against vancomycin-resistant Staphylococcus aureus 10 after 18 to 20 hrs by CLSI-based broth microdilution assay; assay type: functional; in short: as §2
Staphylococcus aureus [21] = experiment: Antibacterial activity against methicilline-resistant Staphylococcus aureus NRS385 USA500 after 18 to 20 hrs by CLSI-based broth microdilution assay; assay type: functional; in short: as §2
Staphylococcus aureus [22] = experiment: Antibacterial activity against methicilline-resistant Staphylococcus aureus NRS386 USA700 after 18 to 20 hrs by CLSI-based broth microdilution assay; assay type: functional; in short: as §2
Staphylococcus aureus [23] = experiment: Antibacterial activity against methicilline-resistant Staphylococcus aureus NRS123 USA400 after 18 to 20 hrs by CLSI-based broth microdilution assay; assay type: functional; in short: as §2
Staphylococcus aureus [24] = experiment: Antibacterial activity against methicilline-sensitive Staphylococcus aureus ATCC 6538 after 18 to 20 hrs by CLSI-based broth microdilution assay; assay type: functional; in short: as §2
[25] = Aqueous solubility of the compound in phosphate buffered saline assessed as concentration that produces no precipitate measured as OD at 540 nm; assay type: physicochemical
Staphylococcus aureus [26] = experiment: Antibacterial activity against methicillin-resistant Staphylococcus aureus NRS384 USA300 after 18 to 20 hrs by broth microdilution assay; assay type: functional; in short: as §2
Escherichia coli [27] = experiment: Antibacterial activity against Escherichia coli ATCC 25922; assay type: functional
Pseudomonas aeruginosa [28] = experiment: Antibacterial activity against Pseudomonas aeruginosa ATCC 27853; assay type: functional
Pseudomonas aeruginosa [29] = experiment: Antibacterial activity against Pseudomonas aeruginosa ATCC 15442; assay type: functional
Escherichia coli [30] = experiment: Bactericidal activity against Escherichia coli BW25113; assay type: functional
Escherichia coli [31] = experiment: Bactericidal activity against TolC-deficient Escherichia coli JW55031; assay type: functional
Klebsiella pneumoniae = experiment: Bactericidal activity against Klebsiella pneumoniae BAA-1706; assay type: functional
Pseudomonas aeruginosa [32] = experiment: Bactericidal activity against Pseudomonas aeruginosa ATCC 27853; assay type: functional
Pseudomonas aeruginosa [33] = experiment: Bactericidal activity against Pseudomonas aeruginosa ATCC 15442; assay type: functional
[34] = Safety index, ratio of non-toxic concentration for human Caco2 cells to MIC for methicillin-resistant Staphylococcus aureus NRS384 USA300; assay type: toxicity
In short: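 Caco-2 cells exposed to compound in triplicate at 32, 64 and 128 µg/mL for 2 h, then MTS reagent for 4 h, absorbance at OD490. Viability expressed as percent of DMSO control. Highest non-toxic concentration divided by the broth microdilution MIC against MRSA USA300.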

SMILES: C/C(=N\NC(=N)N)c1sc(-c2ccc(N3CCCC(C)C3)cc2)nc1C (centres undefined)
- MIC (Acinetobacter baumannii): 32 µg/mL (≈ 86.4 µM)
- inhibition (Staphylococcus aureus [1]): Active
- MBC (Streptococcus pneumoniae [2]): 32 µg/mL (≈ 86.4 µM)
- MBC (Streptococcus pneumoniae [3]): 16 µg/mL (≈ 43.2 µM)
- MBC (Enterococcus faecium [4]): 32 µg/mL (≈ 86.4 µM)
- MBC (Enterococcus faecalis [5]): 32 µg/mL (≈ 86.4 µM)
- MBC [6]: 8 µg/mL (≈ 21.6 µM)
- MIC (Streptococcus pneumoniae [7]): 8 µg/mL (≈ 21.6 µM)
- MIC (Listeria monocytogenes): 2 µg/mL (≈ 5.4 µM)
- MIC (Streptococcus pneumoniae [8]): 8 µg/mL (≈ 21.6 µM)
- MIC (Enterococcus faecium [9]): 4 µg/mL (≈ 10.8 µM)
- MIC (Enterococcus faecalis [10]): 8 µg/mL (≈ 21.6 µM)
- MIC [11]: 4 µg/mL (≈ 10.8 µM)
- MBC (Staphylococcus aureus [12]): 8 µg/mL (≈ 21.6 µM)
- MBC (Staphylococcus aureus [13]): 8 µg/mL (≈ 21.6 µM)
- MBC (Staphylococcus aureus [14]): 16 µg/mL (≈ 43.2 µM)
- MBC (Staphylococcus aureus [15]): 16 µg/mL (≈ 43.2 µM)
- MBC (Staphylococcus aureus [16]): 16 µg/mL (≈ 43.2 µM)
- MBC (Staphylococcus aureus [17]): 16 µg/mL (≈ 43.2 µM)
- MBC (Staphylococcus aureus [18]): 16 µg/mL (≈ 43.2 µM)
- MIC (Staphylococcus aureus [19]): 8 µg/mL (≈ 21.6 µM)
- MIC (Staphylococcus aureus [20]): 8 µg/mL (≈ 21.6 µM)
- MIC (Staphylococcus aureus [21]): 8 µg/mL (≈ 21.6 µM)
- MIC (Staphylococcus aureus [22]): 8 µg/mL (≈ 21.6 µM)
- MIC (Staphylococcus aureus [23]): 8 µg/mL (≈ 21.6 µM)
- MIC (Staphylococcus aureus [24]): 8 µg/mL (≈ 21.6 µM)
- solubility kinetic [25]: 435 µM (≈ 161 µg/mL)
- MIC (Staphylococcus aureus [26]): 4 µg/mL (≈ 10.8 µM)
- MIC (Escherichia coli [27]): 16 µg/mL (≈ 43.2 µM)
- MIC (Pseudomonas aeruginosa [28]): > 64 µg/mL
- MIC (Pseudomonas aeruginosa [29]): > 64 µg/mL
- MBC (Escherichia coli [30]): 32 µg/mL (≈ 86.4 µM)
- MBC (Escherichia coli [31]): 16 µg/mL (≈ 43.2 µM)
- MBC (Klebsiella pneumoniae): 32 µg/mL (≈ 86.4 µM)
- MBC (Pseudomonas aeruginosa [32]): > 64 µg/mL
- MBC (Pseudomonas aeruginosa [33]): > 64 µg/mL
- selectivity ratio [34]: 8

SMILES: C/C(=N\NC(=N)N)c1sc(-c2ccc(N3CCCCC3)cc2)nc1C
- MIC (Acinetobacter baumannii): 32 µg/mL (≈ 89.8 µM)
- inhibition (Staphylococcus aureus [1]): Active
- MBC (Streptococcus pneumoniae [2]): 16 µg/mL (≈ 44.9 µM)
- MBC (Streptococcus pneumoniae [3]): 16 µg/mL (≈ 44.9 µM)
- MBC (Enterococcus faecium [4]): 32 µg/mL (≈ 89.8 µM)
- MBC (Enterococcus faecalis [5]): 64 µg/mL (≈ 180 µM)
- MBC [6]: 8 µg/mL (≈ 22.4 µM)
- MIC (Streptococcus pneumoniae [7]): 8 µg/mL (≈ 22.4 µM)
- MIC (Listeria monocytogenes): 8 µg/mL (≈ 22.4 µM)
- MIC (Streptococcus pneumoniae [8]): 8 µg/mL (≈ 22.4 µM)
- MIC (Enterococcus faecium [9]): 8 µg/mL (≈ 22.4 µM)
- MIC (Enterococcus faecalis [10]): 16 µg/mL (≈ 44.9 µM)
- MIC [11]: 8 µg/mL (≈ 22.4 µM)
- MBC (Staphylococcus aureus [12]): 16 µg/mL (≈ 44.9 µM)
- MBC (Staphylococcus aureus [13]): 16 µg/mL (≈ 44.9 µM)
- MBC (Staphylococcus aureus [14]): 32 µg/mL (≈ 89.8 µM)
- MBC (Staphylococcus aureus [15]): 16 µg/mL (≈ 44.9 µM)
- MBC (Staphylococcus aureus [16]): 8 µg/mL (≈ 22.4 µM)
- MBC (Staphylococcus aureus [17]): 8 µg/mL (≈ 22.4 µM)
- MBC (Staphylococcus aureus [18]): 16 µg/mL (≈ 44.9 µM)
- MIC (Staphylococcus aureus [19]): 4 µg/mL (≈ 11.2 µM)
- MIC (Staphylococcus aureus [20]): 4 µg/mL (≈ 11.2 µM)
- MIC (Staphylococcus aureus [21]): 8 µg/mL (≈ 22.4 µM)
- MIC (Staphylococcus aureus [22]): 4 µg/mL (≈ 11.2 µM)
- MIC (Staphylococcus aureus [23]): 8 µg/mL (≈ 22.4 µM)
- MIC (Staphylococcus aureus [24]): 4 µg/mL (≈ 11.2 µM)
- solubility kinetic [25]: 480 µM (≈ 171 µg/mL)
- MIC (Staphylococcus aureus [26]): 4 µg/mL (≈ 11.2 µM)
- MIC (Escherichia coli [27]): 64 µg/mL (≈ 180 µM)
- MIC (Pseudomonas aeruginosa [28]): > 64 µg/mL
- MIC (Pseudomonas aeruginosa [29]): > 64 µg/mL
- MBC (Escherichia coli [30]): 64 µg/mL (≈ 180 µM)
- MBC (Escherichia coli [31]): 32 µg/mL (≈ 89.8 µM)
- MBC (Klebsiella pneumoniae): 64 µg/mL (≈ 180 µM)
- MBC (Pseudomonas aeruginosa [32]): > 64 µg/mL
- MBC (Pseudomonas aeruginosa [33]): > 64 µg/mL
- selectivity ratio [34]: 16
